Reference: article PMC4180220 (Drug metabolism letters, 2012)
“Also recorded” adds a separate entry of the source. Like-named read-outs stand apart in the source and are kept apart here.

Columns and labels:
Type in all cases: biochemical
[1] = biological target: T1, P450 1A1 (Homo sapiens, UniProt P04798); test: Ethoxyresorufin O-deethylation
T1 sequence (P04798 1-512): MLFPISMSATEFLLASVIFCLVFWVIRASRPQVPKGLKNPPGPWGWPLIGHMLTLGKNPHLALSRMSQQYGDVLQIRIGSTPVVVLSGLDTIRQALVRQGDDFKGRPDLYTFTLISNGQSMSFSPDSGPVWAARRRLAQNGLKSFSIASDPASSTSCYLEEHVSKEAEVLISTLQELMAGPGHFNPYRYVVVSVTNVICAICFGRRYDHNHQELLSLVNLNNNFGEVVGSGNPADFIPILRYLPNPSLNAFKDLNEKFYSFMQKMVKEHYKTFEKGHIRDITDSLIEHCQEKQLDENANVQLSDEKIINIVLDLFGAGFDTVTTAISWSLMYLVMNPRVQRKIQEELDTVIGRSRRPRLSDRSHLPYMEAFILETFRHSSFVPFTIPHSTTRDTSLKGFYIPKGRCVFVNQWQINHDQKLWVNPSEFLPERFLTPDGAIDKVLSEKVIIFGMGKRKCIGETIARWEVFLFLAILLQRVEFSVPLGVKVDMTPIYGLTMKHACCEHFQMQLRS

[2] = biological target: T2, human P450 1A2 (Homo sapiens, UniProt P05177); test: Methoxyresorufin O-demethylation
T2 sequence (P05177 1-516): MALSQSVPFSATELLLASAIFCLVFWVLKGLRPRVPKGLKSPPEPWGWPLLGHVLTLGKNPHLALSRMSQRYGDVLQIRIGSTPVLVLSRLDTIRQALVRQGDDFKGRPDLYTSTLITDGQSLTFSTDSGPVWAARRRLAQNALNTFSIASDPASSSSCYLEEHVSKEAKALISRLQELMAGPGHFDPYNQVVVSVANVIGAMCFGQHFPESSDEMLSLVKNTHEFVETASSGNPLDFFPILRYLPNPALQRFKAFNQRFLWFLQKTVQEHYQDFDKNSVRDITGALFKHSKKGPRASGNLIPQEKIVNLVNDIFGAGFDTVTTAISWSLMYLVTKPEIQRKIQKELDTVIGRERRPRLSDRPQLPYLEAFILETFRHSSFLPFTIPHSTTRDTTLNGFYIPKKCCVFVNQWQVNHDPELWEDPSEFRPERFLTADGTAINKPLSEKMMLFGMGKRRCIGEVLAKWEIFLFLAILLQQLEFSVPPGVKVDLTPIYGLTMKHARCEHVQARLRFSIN

[3] = biological target: T3, human P450 2A6 (Homo sapiens, UniProt P11509); test: Coumarin 7-hydroxylation inhibition assay
T3 sequence (P11509 1-494): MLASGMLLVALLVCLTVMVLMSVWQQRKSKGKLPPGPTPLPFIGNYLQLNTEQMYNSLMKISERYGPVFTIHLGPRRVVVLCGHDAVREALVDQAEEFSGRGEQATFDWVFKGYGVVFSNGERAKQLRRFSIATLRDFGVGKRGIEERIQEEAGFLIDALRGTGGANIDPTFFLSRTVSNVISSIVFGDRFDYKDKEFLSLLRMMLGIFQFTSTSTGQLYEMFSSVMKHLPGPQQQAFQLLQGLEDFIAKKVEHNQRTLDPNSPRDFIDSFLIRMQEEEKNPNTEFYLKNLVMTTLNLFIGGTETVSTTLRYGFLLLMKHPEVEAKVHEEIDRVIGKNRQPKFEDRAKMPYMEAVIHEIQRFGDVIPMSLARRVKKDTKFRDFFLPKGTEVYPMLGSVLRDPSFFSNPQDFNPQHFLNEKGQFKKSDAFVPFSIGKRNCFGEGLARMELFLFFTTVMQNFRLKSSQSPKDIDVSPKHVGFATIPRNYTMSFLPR

[4] = biological target: T4, rat P4502B1 (Rattus norvegicus, UniProt P00176); test: Pentoxyresorufin O-depentylation
T4 sequence (P00176 1-491): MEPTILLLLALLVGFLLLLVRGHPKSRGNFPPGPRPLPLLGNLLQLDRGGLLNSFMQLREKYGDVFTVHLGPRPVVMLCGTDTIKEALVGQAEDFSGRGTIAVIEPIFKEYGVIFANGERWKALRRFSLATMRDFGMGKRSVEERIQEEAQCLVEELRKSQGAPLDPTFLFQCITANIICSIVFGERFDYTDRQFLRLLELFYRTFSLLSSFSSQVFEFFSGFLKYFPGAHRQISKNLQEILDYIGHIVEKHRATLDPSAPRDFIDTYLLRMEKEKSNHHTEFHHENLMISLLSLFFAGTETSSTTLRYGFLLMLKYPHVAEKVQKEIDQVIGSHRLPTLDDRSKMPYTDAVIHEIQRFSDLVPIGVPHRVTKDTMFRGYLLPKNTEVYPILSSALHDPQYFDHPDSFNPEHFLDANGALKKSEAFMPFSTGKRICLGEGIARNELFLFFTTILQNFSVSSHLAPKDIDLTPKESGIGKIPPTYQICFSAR
Summary of the method: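 Rat P450 2B1 supersomes (5 nM final) and resorufin pentyl ether (5 μM final) in 0.1 M potassium phosphate pH 7.6 with MgCl2; test compound in DMSO. Started with NADPH regenerating system (NADP+, glucose-6-phosphate, G6P dehydrogenase), 37°C. Resorufin fluorescence (535/585 nm) progress curves fit second-order; linear coefficient taken as activity.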

[5] = biological target: T1, P450 1A1; test: Mechanism-based inhibition of P450 1A1; settings: NADPH-dependency assay
Summary of the method: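 Human P450 1A1 supersomes (5 nM final) pre-incubated 5 min at 37°C with the test compound at varied concentrations in 0.1 M potassium phosphate pH 7.6 with MgCl2, with or without NADPH regenerating system. Reaction started with resorufin ethyl ether (5 μM final) plus buffer or the regenerating system. Resorufin formation followed at 535 nm ex/585 nm em, 37°C; DMSO controls.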

[6] = compounds of this study, log conversion of the IC50
[7] = read-out: IC50 2A6, human P450 2A6 supersomes, coumarin 5 μM, Dixon plot

Row | Structure (SMILES) | Actual (EL) logIC50 (9-logIC50), P450 1A1 [1, 6] | Actual (EL) logIC50 (9-logIC50), P450 1A2 [2, 6] | IC50 [3, 7] [µM] | also measured
1 | O=c1cc(-c2ccccc2O)oc2ccccc12 [2′-HF, reference compound] | 4.7518 | 5.0273 | > 50 | –
2 | C#CCOc1ccccc1-c1cc(=O)c2ccccc2o1 [2′-PF, 2′-flavone propargyl ether] | 6.2518 | 5.8894 | > 10 | Inhibition of P450 2B1 (in words) [4]: inhibited
3 | O=c1cc(-c2cccc(O)c2)oc2ccccc12 [3′-HF, reference compound] | 5.3010 | 5.0353 | > 50 | –
4 | C#CCOc1cccc(-c2cc(=O)c3ccccc3o2)c1 [3′-PF, 3′-flavone propargyl ether] | 7.6990 | 6.1739 | > 10 | Mechanism-based inhibition of P450 1A1 (in words) [5]: ability to cause mechanism-based inhibition; also recorded: exhibited mechanism-based inhibition
5 | O=c1cc(-c2ccc(O)cc2)oc2ccccc12 [4′-HF, reference compound] | 4.7378 | 5.1858 | > 50 | –
6 | C#CCOc1ccc(-c2cc(=O)c3ccccc3o2)cc1 [4′-PF, 4′-flavone propargyl ether] | 6.1871 | 5.8962 | > 10 | –
7 | O=c1cc(-c2ccccc2)oc2cccc(O)c12 [Compound 5-HF, 5-hydroxy flavone, reference compound] | – | – | – | IC50 [4]: > 50 µM; IC50 [3]: > 50 µM
8 | C#CCOc1cccc2oc(-c3ccccc3)cc(=O)c12 [Compound 5-PF, 5-flavone propargyl ether] | 5.7959 | 6.4202 | > 10 | –
9 | O=c1cc(-c2ccccc2)oc2ccc(O)cc12 [Compound 6-HF, reference compound] | 4.9080 | 5.1599 | > 50 | –
10 | C#CCOc1ccc2oc(-c3ccccc3)cc(=O)c2c1 [Compound 6-PF, 6-flavone propargyl ether] | 6.4318 | – | > 10 | –
11 | C#CCOc1ccc2c(c1)C(=O)CC(c1ccccc1)O2 (centres unmarked) [Compound 6-PFN, 6-flavanone propargyl ether] | – | – | – | Actual (EL) logIC50 (9-logIC50), P450 1A1 [1]: 5.2388; IC50 [1]: 5.77 µM; IC50 [2]: > 10 µM; Inhibition of P450 1A2 (in words) [2]: did not show inhibition; Inhibition of P450 2B1 (in words) [4]: inhibited; IC50 [3]: > 10 µM
12 | O=c1cc(-c2ccccc2)oc2cc(O)ccc12 [Compound 7-HF, 7-hydroxy flavone, reference compound] | – | – | – | IC50 [1]: 6.79 µM; IC50 [2]: 2.55 µM; IC50 [4]: > 50 µM; IC50 [3]: > 50 µM; Mechanism-based inhibition of P450 1A1 (in words) [5]: exhibited mechanism-based inhibition
13 | C#CCOc1ccc2c(=O)cc(-c3ccccc3)oc2c1 [Compound 7-PF, 7-flavone propargyl ether] | – | – | > 10 | –
14 | C#CCOc1ccc2c(c1)OC(c1ccccc1)CC2=O (centres unmarked) [Compound 7-PFN, 7-flavanone propargyl ether] | – | – | – | Actual (EL) logIC50 (9-logIC50), P450 1A1 [1]: 5.2233; IC50 [1]: 5.98 µM; Actual (EL) logIC50 (9-logIC50), P450 1A2 [2]: 6.0132; IC50 [2]: 0.97 µM; IC50 [3]: > 10 µM
